Measured values from different studies.
Compare with care: the assays were run in different laboratories.
Target: Serine/threonine-protein kinase haspin (HASPIN, Homo sapiens, UniProt Q8TF76)
Sequence (Q8TF76 1-798, as in one of the studies): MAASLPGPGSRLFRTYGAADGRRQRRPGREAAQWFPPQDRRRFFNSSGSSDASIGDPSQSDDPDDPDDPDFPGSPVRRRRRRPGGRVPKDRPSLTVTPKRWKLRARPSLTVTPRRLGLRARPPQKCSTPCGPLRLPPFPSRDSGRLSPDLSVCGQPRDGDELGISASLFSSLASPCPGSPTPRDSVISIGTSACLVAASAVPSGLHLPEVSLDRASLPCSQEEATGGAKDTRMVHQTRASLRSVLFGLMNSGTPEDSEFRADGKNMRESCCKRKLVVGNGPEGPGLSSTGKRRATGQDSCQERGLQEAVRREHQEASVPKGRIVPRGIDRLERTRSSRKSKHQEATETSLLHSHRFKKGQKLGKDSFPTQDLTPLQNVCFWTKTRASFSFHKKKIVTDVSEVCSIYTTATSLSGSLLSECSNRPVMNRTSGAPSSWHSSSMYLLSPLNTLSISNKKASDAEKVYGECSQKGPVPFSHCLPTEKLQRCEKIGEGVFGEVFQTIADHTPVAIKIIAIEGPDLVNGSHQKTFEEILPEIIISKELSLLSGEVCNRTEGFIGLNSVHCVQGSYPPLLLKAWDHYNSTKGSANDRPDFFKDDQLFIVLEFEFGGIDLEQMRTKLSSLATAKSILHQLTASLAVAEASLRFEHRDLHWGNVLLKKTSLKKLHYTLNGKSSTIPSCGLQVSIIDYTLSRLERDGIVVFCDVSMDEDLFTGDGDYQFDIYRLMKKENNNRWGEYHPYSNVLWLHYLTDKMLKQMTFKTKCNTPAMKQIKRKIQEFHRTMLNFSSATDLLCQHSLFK

| Compound | assay | conditions | measurement | value |
| --- | --- | --- | --- | --- |
| CCN(CC)CCNC(=O)c1c(C)[nH]c(/C=C2\C(=O)Nc3ccc(Cl)cc32)c1C | enzyme activity, inhibitor | 0.5 µM | remaining activity | 82.9% |
| Cc1c(NC(=O)c2cc(C(N)=O)nc3cc(F)ccc23)c(C(F)(F)F)nn1Cc1ccc(C(C)(C)C)cc1 | cell-free assay, competition with immobilised ligand | 1 µM | remaining binding | 100% |
| CNC(=O)c1cc(Oc2ccc(NC(=O)Nc3ccc(Cl)c(C(F)(F)F)c3)cc2)ccn1 | enzyme activity, inhibitor | 0.3 µM | inhibition | 8% |
| CCCOc1ccc([C@H]2[C@H](C(=O)O)[C@@H](c3ccc4c(c3)OCO4)CN2CC(=O)Nc2c(CC)cccc2CC)cc1 | cell-free assay, competition with immobilised ligand | 1 µM | remaining binding | 62% |
| N#CCCc1ccc2c(c1)-c1[nH]c3ccc([N+](=O)[O-])cc3c1CC(=O)N2 | cell-free assay | 0.5 µM | remaining signal | 110% |
| Cn1cncc1C1=CN(c2ncnc3[nH]cnc23)CCS1 | enzyme activity, inhibitor, radiometric | 2 µM | inhibition | 88.4% |
| Cc1nc(Cc2cccc(C(F)(F)F)c2)sc1-c1ccc(C(N)=O)nc1 | cell-free assay, competition with immobilised ligand | 1 µM | remaining binding | 100% |
| CCCOc1ccc(OC)c(F)c1C(=O)c1ccc(C(=O)N[C@@H]2CNC[C@H]2NC(=O)c2ccc3[nH]ncc3c2)cc1 | enzyme activity, inhibitor | 10 µM | remaining activity | 22% |
| O=C1Nc2ccc(Cl)cc2C1=Cc1cc(Cl)c(O)c(Cl)c1 | cell-free assay | 0.5 µM | remaining signal | 8.65% |
| COc1cc(-c2cc(-c3ccc(N4CCNCC4)cc3)cnc2C)cc(OC)c1OC | enzyme activity, inhibitor | 1 µM | inhibition | 3% |
| COCCOc1nc(-c2ccc(Cl)nc2)nc2c1CN(C(=O)c1ncn3ccccc13)CC2 | cell-free assay, competition with immobilised ligand | 0.1 µM | remaining binding | 100% |
| CC(C)(C)c1nc2c(s1)c1nc(N)ncc1c1ccc(NS(=O)(=O)c3c(F)cccc3F)c(F)c12 | enzyme activity, inhibitor, radiometric | 1 µM | remaining activity | 118% |
| CC/C(=N\NC(=O)NCc1cccc(O)c1)c1ccc(O)c(C)c1O | enzyme activity, inhibitor | 0.1 µM | inhibition | -0.2% |
| CN1CC(Oc2cnc(C#N)cc2-c2ccn3nc(NC(=O)C4CC4)cc3c2)C1 | enzyme activity, inhibitor | 1 µM | inhibition | 3% |
| CNCc1ccccc1-c1csc([C@@H](C)Nc2nc(C)nc3cc(OC)c(OC)cc23)c1 | cell-free assay, competition with immobilised ligand | 1 µM | remaining binding | 98% |
| Cc1cc(NC(=O)c2cccc3cc(-c4cccc5[nH]nc(N)c45)ccc23)ccc1F | enzyme activity, inhibitor | 0.1 µM | activity vs control | 111% |
| Cc1cnc(NC2CCOCC2)nc1-n1cnc(C(=O)NC(CN)c2cc(F)cc(Cl)c2)c1 (stereo not shown) | enzyme activity, inhibitor, radiometric | 1 µM | remaining activity | 40% |
| Cc1ccc(Nc2nccc(N(C)c3ccc4c(C)n(C)nc4c3)n2)cc1S(N)(=O)=O | enzyme activity, inhibitor | 10 µM | inhibition | 8% |
| Cn1cnc(Br)c1C1=CN(c2ncnc3[nH]cnc23)CCS1 | enzyme activity, inhibitor, radiometric | 2 µM | inhibition | 88.8% |
| O=C(Nc1ccc(Oc2ccc(F)cc2)cc1)N1CCc2ncccc2[C@H]1c1ccc(F)cc1 | cell-free assay, competition with immobilised ligand | 1 µM | remaining binding | 85% |
| COc1ccc(C(=O)Nc2sc3c(c2C(N)=O)CCCC3)cc1OC | enzyme activity, inhibitor | 0.5 µM | remaining activity | 82.8% |
| COc1ccc2c(O[C@@H]3C[C@H]4C(=O)N[C@]5(C(=O)O)CC5/C=C\CCCCC[C@H](NC(=O)OC5CCCC5)C(=O)N4C3)cc(-c3csc(NC(=O)C(C)C)n3)nc2c1C (stereo partly shown) | cell-free assay, competition with immobilised ligand | 1 µM | remaining binding | 97% |
| Cc1sc(C(=O)NC2COC2)cc1-n1cc(NC(=O)Nc2c(F)cccc2Cl)cn1 | enzyme activity, inhibitor | 10 µM | remaining activity | 92.4% |
| C[C@@H]1CN(c2cc(-c3nn(C)c4ccc(OC5(C)CC5)cc34)ncn2)C[C@H](C)O1 | cell-free assay, competition with immobilised ligand | 1 µM | remaining binding | 99% |
| O=C(O)c1ccc2c3c1cccc3c(=O)n1c3ccccc3nc21 | enzyme activity, inhibitor | 0.5 µM | remaining activity | 90.9% |
